Source: ChEMBL document CHEMBL1137342 (J Med Chem, 2006)

Key:
[1] = biological target: D(2) dopamine receptor (Rattus norvegicus) (UniProt P61169); assay: Intrinsic activity at rat dopamine D2L receptor expressed in HEK293 cells assessed as inhibition of forskolin-stimulated cAMP production relative to dopamine; format: functional, cell-based
In short: (§1)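 HEK293 cells stably expressing rat D2L, grown in DMEM with 5% fetal clone serum, 5% bovine calf serum and puromycin. Confluent monolayers were treated with ligands diluted in EBSS buffer (pH 7.4) with 5 µM forskolin and 500 µM IBMX. The reaction was stopped with 3% TCA. cAMP was measured in duplicate by [3H]cAMP competition with adrenal binding protein (2-3 h, 4 °C).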

D(1A) dopamine receptor [2] = biological target: D(1A) dopamine receptor (Homo sapiens, UniProt P21728); assay: Activity at human dopamine D1 receptor expressed in HEK293 cells assessed as stimulation of cAMP production; format: functional, cell-based
D(1A) dopamine receptor [3] = biological target: D(1A) dopamine receptor (Sus scrofa, UniProt P50130); assay: Displacement of [3H]SCH-23390 from dopamine D1-like receptor in porcine striata homogenate
D(2) dopamine receptor [4] = biological target: D(2) dopamine receptor (Rattus norvegicus, UniProt P61169); assay: Activity at rat dopamine D2L receptor expressed in HEK293 cells assessed as inhibition of forskolin-stimulated cAMP production; format: functional, cell-based; in short: as §1
D(4) dopamine receptor [5] = biological target: T1, D(4) dopamine receptor (Homo sapiens, UniProt P21917); format: functional, cell-based, HEK293
T1 sequence (P21917 whole entry): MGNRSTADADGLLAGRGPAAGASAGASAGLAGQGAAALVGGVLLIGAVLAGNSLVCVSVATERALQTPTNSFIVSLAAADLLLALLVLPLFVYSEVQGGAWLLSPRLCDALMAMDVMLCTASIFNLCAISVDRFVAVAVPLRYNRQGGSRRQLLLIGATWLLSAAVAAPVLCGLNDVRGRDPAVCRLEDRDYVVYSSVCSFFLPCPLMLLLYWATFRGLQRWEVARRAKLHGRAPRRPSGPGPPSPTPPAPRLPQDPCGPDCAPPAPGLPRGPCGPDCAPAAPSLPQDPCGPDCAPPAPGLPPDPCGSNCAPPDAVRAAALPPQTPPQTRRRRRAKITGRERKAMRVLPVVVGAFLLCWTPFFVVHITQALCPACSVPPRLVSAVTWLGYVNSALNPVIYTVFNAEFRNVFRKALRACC

D(1B) dopamine receptor = D(1B) dopamine receptor (Homo sapiens, UniProt P21918); assay: Binding affinity to human cloned dopamine D5 receptor
[6] = biological target: T2, Alpha-2A adrenergic receptor (Homo sapiens, UniProt P08913); assay: Binding affinity to human cloned adrenergic alpha 2A receptor
T2 sequence (P08913 whole entry): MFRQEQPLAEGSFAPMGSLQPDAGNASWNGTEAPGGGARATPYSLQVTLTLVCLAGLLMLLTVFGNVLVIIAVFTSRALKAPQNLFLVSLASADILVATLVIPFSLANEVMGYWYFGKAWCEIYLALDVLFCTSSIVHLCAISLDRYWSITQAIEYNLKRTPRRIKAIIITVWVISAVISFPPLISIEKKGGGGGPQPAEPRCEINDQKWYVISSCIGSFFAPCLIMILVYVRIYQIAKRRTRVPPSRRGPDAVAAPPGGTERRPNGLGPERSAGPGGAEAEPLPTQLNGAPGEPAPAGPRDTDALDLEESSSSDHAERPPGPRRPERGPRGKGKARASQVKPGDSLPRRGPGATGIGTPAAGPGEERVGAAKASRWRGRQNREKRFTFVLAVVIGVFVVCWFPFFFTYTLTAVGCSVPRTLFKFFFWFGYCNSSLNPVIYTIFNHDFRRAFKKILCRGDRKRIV

D(2) dopamine receptor [7] = biological target: D(2) dopamine receptor (Homo sapiens, UniProt P14416); assay: Binding affinity to human cloned dopamine D2 receptor
D(3) dopamine receptor = D(3) dopamine receptor (Homo sapiens, UniProt P35462); assay: Binding affinity to human cloned dopamine D3 receptor
D(4) dopamine receptor [8] = biological target: T1, D(4) dopamine receptor; assay: Binding affinity to human cloned dopamine D4 receptor
[9] = biological target: T3, Alpha-2B adrenergic receptor (Homo sapiens, UniProt P18089); assay: Binding affinity to human cloned adrenergic alpha 2B receptor receptor
T3 sequence (P18089 whole entry): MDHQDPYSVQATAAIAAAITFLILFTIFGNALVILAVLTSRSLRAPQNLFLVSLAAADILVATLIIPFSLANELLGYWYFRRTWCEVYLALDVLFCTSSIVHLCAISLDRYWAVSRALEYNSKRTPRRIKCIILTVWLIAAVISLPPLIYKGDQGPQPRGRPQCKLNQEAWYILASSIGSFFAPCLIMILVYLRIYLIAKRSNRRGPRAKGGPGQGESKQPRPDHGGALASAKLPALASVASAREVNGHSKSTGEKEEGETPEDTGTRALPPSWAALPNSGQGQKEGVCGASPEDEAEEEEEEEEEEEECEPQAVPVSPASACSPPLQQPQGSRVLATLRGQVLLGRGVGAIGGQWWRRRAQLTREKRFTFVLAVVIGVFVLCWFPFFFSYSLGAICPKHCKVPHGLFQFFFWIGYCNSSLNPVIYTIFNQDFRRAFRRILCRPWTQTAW

[10] = biological target: T4, Alpha-2C adrenergic receptor (Homo sapiens, UniProt P18825); assay: Binding affinity to human cloned adrenergic alpha 2C receptor receptor
T4 sequence (P18825 whole entry): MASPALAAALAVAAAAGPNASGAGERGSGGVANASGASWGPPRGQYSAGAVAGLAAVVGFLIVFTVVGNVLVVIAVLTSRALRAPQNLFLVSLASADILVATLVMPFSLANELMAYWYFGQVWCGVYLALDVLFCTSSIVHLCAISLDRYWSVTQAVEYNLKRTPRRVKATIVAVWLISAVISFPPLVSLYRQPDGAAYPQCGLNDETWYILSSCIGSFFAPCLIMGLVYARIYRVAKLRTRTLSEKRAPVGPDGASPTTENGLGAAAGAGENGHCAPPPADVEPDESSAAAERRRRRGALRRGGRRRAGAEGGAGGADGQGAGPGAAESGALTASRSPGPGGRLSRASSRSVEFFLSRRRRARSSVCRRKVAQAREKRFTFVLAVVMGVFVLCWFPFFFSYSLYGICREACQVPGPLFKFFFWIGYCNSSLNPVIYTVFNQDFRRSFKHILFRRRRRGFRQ

Sequence of D(2) dopamine receptor (Rattus norvegicus, UniProt P61169) (P61169 whole entry): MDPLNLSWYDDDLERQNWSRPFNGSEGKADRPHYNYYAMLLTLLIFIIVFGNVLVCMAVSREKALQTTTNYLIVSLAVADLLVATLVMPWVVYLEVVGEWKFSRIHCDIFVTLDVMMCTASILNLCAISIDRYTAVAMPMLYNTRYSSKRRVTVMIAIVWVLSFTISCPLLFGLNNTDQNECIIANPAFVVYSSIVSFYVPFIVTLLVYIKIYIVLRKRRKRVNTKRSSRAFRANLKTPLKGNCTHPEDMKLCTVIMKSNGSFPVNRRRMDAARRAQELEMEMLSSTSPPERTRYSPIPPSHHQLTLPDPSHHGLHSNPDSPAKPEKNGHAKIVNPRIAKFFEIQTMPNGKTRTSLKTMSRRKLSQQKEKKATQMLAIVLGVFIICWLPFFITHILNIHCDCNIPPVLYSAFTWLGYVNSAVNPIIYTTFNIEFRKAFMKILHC
Sequence of D(2) dopamine receptor (Rattus norvegicus) (P61169 whole entry): as above
Sequence of D(2) dopamine receptor (Homo sapiens, UniProt P14416) (P14416 whole entry): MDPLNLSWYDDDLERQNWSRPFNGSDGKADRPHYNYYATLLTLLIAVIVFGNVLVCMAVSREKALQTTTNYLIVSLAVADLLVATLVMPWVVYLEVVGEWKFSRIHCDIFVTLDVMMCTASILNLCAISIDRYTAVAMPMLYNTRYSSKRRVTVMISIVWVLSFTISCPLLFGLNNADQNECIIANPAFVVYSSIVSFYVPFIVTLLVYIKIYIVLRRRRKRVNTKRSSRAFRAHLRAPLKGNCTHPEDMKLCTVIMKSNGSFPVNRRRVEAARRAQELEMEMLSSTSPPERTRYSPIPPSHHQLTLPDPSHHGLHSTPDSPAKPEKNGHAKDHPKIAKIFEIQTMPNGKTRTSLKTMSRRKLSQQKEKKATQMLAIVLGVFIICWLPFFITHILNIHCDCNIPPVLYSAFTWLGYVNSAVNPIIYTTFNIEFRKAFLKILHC
Sequence of D(1A) dopamine receptor (Homo sapiens, UniProt P21728) (P21728 whole entry): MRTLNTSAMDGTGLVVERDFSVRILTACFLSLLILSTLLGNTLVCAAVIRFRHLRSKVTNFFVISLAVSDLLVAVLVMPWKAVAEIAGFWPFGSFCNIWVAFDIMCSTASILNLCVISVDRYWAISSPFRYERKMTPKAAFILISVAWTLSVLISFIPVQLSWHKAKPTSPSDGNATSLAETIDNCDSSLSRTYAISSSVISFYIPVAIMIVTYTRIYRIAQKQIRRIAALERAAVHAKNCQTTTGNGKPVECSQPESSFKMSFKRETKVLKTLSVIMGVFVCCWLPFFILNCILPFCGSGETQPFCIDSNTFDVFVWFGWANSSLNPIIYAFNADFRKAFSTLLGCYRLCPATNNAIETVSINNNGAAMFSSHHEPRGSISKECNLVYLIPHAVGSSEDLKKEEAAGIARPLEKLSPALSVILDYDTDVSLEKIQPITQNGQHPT
Sequence of D(3) dopamine receptor (P35462 whole entry): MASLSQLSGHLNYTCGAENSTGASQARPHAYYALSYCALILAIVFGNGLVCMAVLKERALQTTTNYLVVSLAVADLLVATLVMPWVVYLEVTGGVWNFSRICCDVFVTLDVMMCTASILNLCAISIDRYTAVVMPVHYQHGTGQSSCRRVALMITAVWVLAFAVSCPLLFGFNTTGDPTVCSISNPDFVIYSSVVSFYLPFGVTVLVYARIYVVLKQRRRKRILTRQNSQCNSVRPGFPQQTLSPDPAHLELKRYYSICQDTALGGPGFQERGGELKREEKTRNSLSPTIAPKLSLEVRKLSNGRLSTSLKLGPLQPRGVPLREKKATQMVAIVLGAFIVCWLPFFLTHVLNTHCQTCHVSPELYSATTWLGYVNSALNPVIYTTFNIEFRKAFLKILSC
Sequence of D(1B) dopamine receptor (P21918 whole entry): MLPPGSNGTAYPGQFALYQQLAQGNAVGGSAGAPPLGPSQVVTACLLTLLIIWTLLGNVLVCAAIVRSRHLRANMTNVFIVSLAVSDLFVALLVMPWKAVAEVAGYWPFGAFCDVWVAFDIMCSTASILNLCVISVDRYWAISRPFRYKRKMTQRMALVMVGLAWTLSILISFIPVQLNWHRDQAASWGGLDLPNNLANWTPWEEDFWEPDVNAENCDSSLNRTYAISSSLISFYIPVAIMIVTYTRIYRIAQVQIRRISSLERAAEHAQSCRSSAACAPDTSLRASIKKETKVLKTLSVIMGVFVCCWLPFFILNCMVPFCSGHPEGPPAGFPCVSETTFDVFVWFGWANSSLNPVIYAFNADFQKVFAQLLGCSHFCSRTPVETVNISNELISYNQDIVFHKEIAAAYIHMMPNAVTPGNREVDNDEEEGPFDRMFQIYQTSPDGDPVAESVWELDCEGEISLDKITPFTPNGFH
Sequence of D(1A) dopamine receptor (Sus scrofa, UniProt P50130) (P50130 whole entry): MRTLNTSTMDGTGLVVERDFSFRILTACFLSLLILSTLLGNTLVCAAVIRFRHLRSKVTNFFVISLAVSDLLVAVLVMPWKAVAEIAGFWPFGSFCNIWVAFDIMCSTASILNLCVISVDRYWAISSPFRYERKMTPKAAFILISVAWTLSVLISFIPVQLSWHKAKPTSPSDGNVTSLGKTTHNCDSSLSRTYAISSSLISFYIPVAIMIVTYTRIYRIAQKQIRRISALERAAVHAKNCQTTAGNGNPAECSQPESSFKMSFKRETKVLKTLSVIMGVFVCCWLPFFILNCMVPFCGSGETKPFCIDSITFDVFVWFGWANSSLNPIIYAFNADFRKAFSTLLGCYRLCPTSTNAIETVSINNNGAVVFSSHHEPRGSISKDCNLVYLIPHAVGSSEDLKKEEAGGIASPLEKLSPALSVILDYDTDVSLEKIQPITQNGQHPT

SMILES	Intrinsic activity [1] [%]	EC50 (D(2) dopamine receptor [4]) [nM]	EC50 (D(4) dopamine receptor [5]) [nM]	further results
NCCc1ccc(O)c(O)c1	100	–	–	–
Oc1cc2c(cc1O)[C@H]1c3ccccc3CN[C@@H]1CC2	70	–	–	–
CCCN1Cc2ccccc2C2c3cc(O)c(O)cc3OCC21 (racemic)	92	1600	21	EC50 (D(1A) dopamine receptor [2]): 1100 nM; Ki (D(1A) dopamine receptor [3]): 330 nM
Oc1cc2c(cc1O)[C@H]1c3ccccc3CN[C@@H]1CO2 (single isomer, unassigned)	–	> 10000	95	–
Oc1cc2c(cc1O)C1c3ccccc3CNC1CO2 (racemic) [DOXANTHRINE]	–	> 10000	110	Ki (D(1B) dopamine receptor): 7 nM; Ki [6]: 180 nM; Ki (D(2) dopamine receptor [7]): 1910 nM; Ki (D(3) dopamine receptor): 390 nM; Ki (D(4) dopamine receptor [8]): 90 nM; Ki [9]: 10 nM; Ki [10]: 2 nM
CCCN1CCC[C@@H]2Cc3n[nH]cc3C[C@H]21	95	–	–	–
Oc1cc2c(cc1O)[C@@H]1c3ccccc3CN[C@H]1CO2 (single isomer, unassigned)	–	> 10000	230	–
